Measurements as given in ChEMBL document CHEMBL3779805, “Orally bioavailable pyridine and pyrimidine-based Factor XIa inhibitors: Discovery of the methyl N-phenyl carbamate P2 prime group” (Bioorg Med Chem, 2016).
One block for each compound: values may come before it.

Experiments:
[1] = biological target: Coagulation factor X (Homo sapiens, UniProt P00742); experiment: Inhibition of human coagulation factor 10a assessed as reduction in release of p-nitroaniline after 10 to 120 mins by Michaelis-Menten equation analysis
How it was run: (§1)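 Purified human enzymes with commercial synthetic peptide substrates. IC50 from 4–11 inhibitor concentrations, run in duplicate at a fixed substrate concentration (standard error <20%). Ki = IC50/(1+S/Km), assuming competitive inhibition.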

[2] = biological target: Coagulation factor IX (Homo sapiens, UniProt P00740); experiment: Inhibition of human coagulation factor 9a assessed as reduction in release of p-nitroaniline after 10 to 120 mins by Michaelis-Menten equation analysis; how it was run: as §1
[3] = biological target: Coagulation factor XI (Homo sapiens, UniProt P03951)
[4] = biological target: Urokinase-type plasminogen activator (Homo sapiens, UniProt P00749); experiment: Inhibition of human urokinase assessed as reduction in release of p-nitroaniline after 10 to 120 mins by Michaelis-Menten equation analysis; how it was run: as §1
[5] = biological target: Trypsin (Homo sapiens, UniProt P07477+P07478+P35030); experiment: Inhibition of human coagulation trypsin assessed as reduction in release of p-nitroaniline after 10 to 120 mins by Michaelis-Menten equation analysis; format: protein assay; how it was run: as §1
[6] = biological target: T1, Coagulation factor VII (Homo sapiens, UniProt P08709); experiment: Inhibition of human coagulation factor 7a assessed as reduction in release of p-nitroaniline after 10 to 120 mins by Michaelis-Menten equation analysis; how it was run: as §1
T1 sequence (P08709 whole entry): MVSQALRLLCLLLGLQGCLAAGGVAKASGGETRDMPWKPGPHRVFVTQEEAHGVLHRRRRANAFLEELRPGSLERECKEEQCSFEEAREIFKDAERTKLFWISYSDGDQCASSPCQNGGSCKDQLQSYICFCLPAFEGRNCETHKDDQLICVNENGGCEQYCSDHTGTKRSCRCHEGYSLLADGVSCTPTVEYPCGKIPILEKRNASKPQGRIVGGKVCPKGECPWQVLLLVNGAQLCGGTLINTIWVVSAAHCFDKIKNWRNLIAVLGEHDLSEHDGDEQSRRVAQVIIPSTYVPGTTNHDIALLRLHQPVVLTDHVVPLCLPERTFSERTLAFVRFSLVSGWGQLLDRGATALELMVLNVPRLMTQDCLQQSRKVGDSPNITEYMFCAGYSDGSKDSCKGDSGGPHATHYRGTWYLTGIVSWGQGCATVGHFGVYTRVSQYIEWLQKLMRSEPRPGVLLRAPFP

[7] = biological target: Plasminogen (Homo sapiens, UniProt P00747); experiment: Inhibition of human plasmin assessed as reduction in release of p-nitroaniline after 10 to 120 mins by Michaelis-Menten equation analysis; how it was run: as §1
[8] = biological target: Tissue-type plasminogen activator (Homo sapiens, UniProt P00750); experiment: Inhibition of human TPA assessed as reduction in release of p-nitroaniline after 10 to 120 mins by Michaelis-Menten equation analysis; how it was run: as §1
[9] = biological target: Plasma kallikrein (Homo sapiens, UniProt P03952); experiment: Inhibition of human plasma kallikrein assessed as reduction in release of p-nitroaniline after 10 to 120 mins by Michaelis-Menten equation analysis; format: cell-free; how it was run: as §1
[10] = Inhibition of human […] chymotrypsin assessed as reduction in release of p-nitroaniline after 10 to 120 mins by Michaelis-Menten equation analysis
[11] = system: Plasma; experiment: Anticoagulant activity in human plasma assessed as concentration required for 50% increase in activated partial thromboplastin time by automated coagulation analyzer; format: functional
How it was run: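 aPTT clotting assay in pooled normal human plasma on an automated coagulation analyzer with commercial reagents. EC1.5x is the inhibitor plasma concentration giving a 50% increase in clotting time over the no-inhibitor control.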

[12] = biological target: Prothrombin (Homo sapiens, UniProt P00734); experiment: Inhibition of human coagulation thrombin assessed as reduction in release of p-nitroaniline after 10 to 120 mins by Michaelis-Menten equation analysis; how it was run: as §1
[13] = biological target: Vitamin K-dependent protein C (Homo sapiens, UniProt P04070); experiment: Inhibition of human activated protein C assessed as reduction in release of p-nitroaniline after 10 to 120 mins by Michaelis-Menten equation analysis; how it was run: as §1
[14] = system: Canis familiaris; experiment: (§2) Half life in beagle dog plasma at 0.2 mg/kg, iv and 0.2 mg/kg, po by LC-MS/MS method; format: ADME, organism-based, Canis lupus familiaris; conditions: in vivo
How it was run: (§3)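 Dogs dosed iv and po in N-in-1 (cassette) format. The same vehicle was used for both routes: 70% water, 10% ethanol, 10% dimethylacetamide, 10% polypropylene glycol.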

[15] = Oral bioavailability in beagle dog plasma at 0.2 mg/kg by LC-MS/MS method; format: ADME, organism-based, Canis lupus familiaris; how it was run: as §3
[16] = system: Canis familiaris; experiment: (§4) Volume of distribution at steady state in beagle dog plasma at 0.2 mg/kg, iv and 0.2 mg/kg, po by LC-MS/MS method; format: ADME, organism-based, Canis lupus familiaris; conditions: in vivo; how it was run: as §3
[17] = system: Canis familiaris; experiment: (§5) Clearance in beagle dog plasma at 0.2 mg/kg, iv and 0.2 mg/kg, po administered in cassette format by LC-MS/MS method; format: ADME, organism-based, Canis lupus familiaris; conditions: in vivo; how it was run: as §3
[18] = Clearance in beagle dog plasma at 0.2 mg/kg, iv and 0.29 mg/kg, po administered in cassette format by LC-MS/MS method; format: ADME, organism-based, Canis lupus familiaris; how it was run: as §3
[19] = Volume of distribution at steady state in beagle dog plasma at 0.2 mg/kg, iv and 0.29 mg/kg, po by LC-MS/MS method; format: ADME, organism-based, Canis lupus familiaris; conditions: read-out: Vdss; how it was run: as §3
[20] = AUC in beagle dog plasma at 0.2 mg/kg, iv and 0.29 mg/kg, po by LC-MS/MS method; format: ADME, organism-based, Canis lupus familiaris; how it was run: as §3
[21] = Half life in beagle dog plasma at 0.2 mg/kg, iv and 0.29 mg/kg, po by LC-MS/MS method; format: ADME, organism-based, Canis lupus familiaris; how it was run: as §3
[22] = Oral bioavailability in beagle dog plasma at 0.29 mg/kg by LC-MS/MS method; format: ADME, organism-based, Canis lupus familiaris; how it was run: as §3
[23] = AUC in beagle dog plasma at 0.2 mg/kg, iv and 0.2 mg/kg, po by LC-MS/MS method; format: ADME, organism-based, Canis lupus familiaris; how it was run: as §3
[24] = as §2; format: ADME, organism-based, Canis lupus familiaris; conditions: beagle, plasma; how it was run: as §3
[25] = as §4; format: ADME, organism-based, Canis lupus familiaris; conditions: beagle, plasma, read-out: Vdss; how it was run: as §3
[26] = as §5; format: ADME, organism-based, Canis lupus familiaris; conditions: beagle, plasma; how it was run: as §3

Chain of Coagulation factor XI (P03951 19-387 limits assumed): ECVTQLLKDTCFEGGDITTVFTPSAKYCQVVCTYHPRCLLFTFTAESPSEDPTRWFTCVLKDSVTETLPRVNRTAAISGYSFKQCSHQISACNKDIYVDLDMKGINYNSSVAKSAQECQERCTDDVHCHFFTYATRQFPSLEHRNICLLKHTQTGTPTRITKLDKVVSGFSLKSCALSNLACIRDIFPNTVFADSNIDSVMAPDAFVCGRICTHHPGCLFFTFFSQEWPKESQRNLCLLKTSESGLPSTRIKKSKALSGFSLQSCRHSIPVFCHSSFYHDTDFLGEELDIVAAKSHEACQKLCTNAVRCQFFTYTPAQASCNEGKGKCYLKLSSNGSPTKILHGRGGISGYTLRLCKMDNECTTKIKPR
Chain of Coagulation factor XI (P03951 388-625 limits assumed): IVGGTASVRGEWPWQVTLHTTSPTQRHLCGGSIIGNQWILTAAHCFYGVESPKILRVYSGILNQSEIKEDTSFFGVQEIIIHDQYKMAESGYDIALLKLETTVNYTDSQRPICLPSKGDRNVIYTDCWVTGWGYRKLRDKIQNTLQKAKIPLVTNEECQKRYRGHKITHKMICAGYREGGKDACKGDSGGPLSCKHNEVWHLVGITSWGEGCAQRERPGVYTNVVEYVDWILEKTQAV
Chain of Vitamin K-dependent protein C (P04070 43-197 limits assumed): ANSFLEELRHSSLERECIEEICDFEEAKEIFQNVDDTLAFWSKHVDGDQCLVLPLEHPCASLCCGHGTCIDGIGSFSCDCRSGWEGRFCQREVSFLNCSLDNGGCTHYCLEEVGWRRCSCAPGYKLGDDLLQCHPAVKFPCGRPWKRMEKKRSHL
Chain of Vitamin K-dependent protein C (P04070 212-461 limits assumed): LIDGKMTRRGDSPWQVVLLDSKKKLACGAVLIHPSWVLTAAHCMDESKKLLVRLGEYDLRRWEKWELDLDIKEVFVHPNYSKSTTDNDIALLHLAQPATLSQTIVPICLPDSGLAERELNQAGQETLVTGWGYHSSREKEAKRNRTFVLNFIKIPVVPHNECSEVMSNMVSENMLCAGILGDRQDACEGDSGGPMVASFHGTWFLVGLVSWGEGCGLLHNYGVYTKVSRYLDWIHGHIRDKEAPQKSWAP
Chain of Coagulation factor X (P00742 41-179 limits assumed): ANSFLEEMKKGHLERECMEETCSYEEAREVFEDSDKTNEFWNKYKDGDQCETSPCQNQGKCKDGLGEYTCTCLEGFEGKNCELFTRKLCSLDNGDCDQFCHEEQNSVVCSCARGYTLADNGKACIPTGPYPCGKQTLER
Chain of Coagulation factor X (P00742 235-488 limits assumed): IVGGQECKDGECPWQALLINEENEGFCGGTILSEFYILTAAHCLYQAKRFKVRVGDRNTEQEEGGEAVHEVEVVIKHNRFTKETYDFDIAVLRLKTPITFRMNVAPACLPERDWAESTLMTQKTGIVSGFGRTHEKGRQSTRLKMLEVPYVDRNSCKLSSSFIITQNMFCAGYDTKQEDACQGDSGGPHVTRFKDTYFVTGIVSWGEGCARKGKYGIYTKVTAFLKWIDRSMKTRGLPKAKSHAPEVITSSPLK
Chain of Tissue-type plasminogen activator (P00750 whole entry): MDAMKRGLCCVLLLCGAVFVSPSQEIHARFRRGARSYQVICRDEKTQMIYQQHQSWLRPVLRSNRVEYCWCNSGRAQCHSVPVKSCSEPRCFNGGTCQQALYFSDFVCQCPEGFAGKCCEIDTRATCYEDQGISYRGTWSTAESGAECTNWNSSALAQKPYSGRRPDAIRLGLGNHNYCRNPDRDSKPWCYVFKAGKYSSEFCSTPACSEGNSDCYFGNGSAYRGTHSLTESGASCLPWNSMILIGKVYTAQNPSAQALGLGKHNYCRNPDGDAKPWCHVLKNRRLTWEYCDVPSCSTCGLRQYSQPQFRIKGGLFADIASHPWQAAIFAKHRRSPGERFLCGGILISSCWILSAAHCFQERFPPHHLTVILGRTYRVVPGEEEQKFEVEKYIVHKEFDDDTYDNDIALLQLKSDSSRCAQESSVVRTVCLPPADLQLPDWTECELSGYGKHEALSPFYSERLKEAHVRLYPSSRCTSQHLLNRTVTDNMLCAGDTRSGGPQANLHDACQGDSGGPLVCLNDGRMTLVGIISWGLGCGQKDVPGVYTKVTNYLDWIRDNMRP
Chain of Coagulation factor IX (P00740 47-191 limits assumed): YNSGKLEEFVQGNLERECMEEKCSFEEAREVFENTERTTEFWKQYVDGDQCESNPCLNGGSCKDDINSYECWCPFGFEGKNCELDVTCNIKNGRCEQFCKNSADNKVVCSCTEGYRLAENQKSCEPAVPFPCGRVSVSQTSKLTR
Chain of Coagulation factor IX (P00740 227-461 limits assumed): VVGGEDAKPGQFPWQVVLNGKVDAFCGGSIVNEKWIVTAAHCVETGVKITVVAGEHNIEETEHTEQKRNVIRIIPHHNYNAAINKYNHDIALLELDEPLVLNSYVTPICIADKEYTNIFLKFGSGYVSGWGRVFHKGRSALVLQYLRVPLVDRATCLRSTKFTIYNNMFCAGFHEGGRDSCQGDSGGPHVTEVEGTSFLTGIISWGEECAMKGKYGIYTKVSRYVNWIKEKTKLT
Chain of Plasma kallikrein (P03952 20-390 limits assumed): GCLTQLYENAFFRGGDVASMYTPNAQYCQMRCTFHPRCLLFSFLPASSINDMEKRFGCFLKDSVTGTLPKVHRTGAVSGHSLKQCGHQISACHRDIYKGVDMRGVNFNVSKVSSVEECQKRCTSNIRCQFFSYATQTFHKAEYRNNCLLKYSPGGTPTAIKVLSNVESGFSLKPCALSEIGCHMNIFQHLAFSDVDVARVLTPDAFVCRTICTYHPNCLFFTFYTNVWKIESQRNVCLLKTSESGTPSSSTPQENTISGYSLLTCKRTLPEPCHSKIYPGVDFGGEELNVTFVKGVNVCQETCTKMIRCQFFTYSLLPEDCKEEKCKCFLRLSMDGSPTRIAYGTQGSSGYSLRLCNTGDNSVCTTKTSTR
Chain of Plasma kallikrein (P03952 391-638 limits assumed): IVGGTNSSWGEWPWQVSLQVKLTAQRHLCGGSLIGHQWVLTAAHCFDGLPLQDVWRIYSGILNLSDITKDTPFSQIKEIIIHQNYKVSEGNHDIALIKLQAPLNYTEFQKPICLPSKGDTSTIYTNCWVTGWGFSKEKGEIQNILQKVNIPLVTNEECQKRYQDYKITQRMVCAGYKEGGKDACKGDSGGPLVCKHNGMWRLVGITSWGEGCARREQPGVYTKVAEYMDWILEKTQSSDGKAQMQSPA
Chain of Plasminogen (P00747 97-580 limits assumed): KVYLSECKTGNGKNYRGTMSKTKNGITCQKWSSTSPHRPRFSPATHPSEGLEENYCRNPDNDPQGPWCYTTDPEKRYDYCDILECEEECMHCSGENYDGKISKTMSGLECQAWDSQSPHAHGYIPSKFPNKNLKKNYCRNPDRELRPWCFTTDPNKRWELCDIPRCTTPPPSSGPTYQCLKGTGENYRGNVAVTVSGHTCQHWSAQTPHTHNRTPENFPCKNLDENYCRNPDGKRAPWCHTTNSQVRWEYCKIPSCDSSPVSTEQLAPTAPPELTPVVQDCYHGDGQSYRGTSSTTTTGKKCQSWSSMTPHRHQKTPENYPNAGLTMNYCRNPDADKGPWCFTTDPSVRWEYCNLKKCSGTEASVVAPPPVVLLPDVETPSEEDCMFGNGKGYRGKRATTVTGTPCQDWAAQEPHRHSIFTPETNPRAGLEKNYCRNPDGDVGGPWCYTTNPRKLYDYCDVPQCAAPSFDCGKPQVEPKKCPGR
Chain of Plasminogen (P00747 581-810 limits assumed): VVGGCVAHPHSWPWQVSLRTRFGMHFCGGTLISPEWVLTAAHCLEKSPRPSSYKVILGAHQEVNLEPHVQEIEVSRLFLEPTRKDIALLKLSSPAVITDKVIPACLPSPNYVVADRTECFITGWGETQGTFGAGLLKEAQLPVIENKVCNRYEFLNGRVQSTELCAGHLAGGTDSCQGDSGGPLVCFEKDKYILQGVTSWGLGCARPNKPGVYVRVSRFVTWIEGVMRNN

Ki [1]: > 9000 nM | Ki [2]: > 34900 nM | Ki [3]: 3.7 nM | Ki [4]: > 14100 nM | Ki [5]: 999 nM | Ki [6]: > 15200 nM | Ki [7]: > 22100 nM | Ki [8]: > 21900 nM | Ki [9]: 550 nM | Ki [10]: > 20800 nM | Ki [12]: > 12600 nM | Ki [13]: > 30200 nM
Structure (SMILES): NC[C@H]1CC[C@H](C(=O)N[C@@H](Cc2ccccc2)c2cc(-c3ccc4[nH]nc(O)c4c3)ccn2)CC1
EC1.5 [11]: 0.4 µM

t1/2 [14]: 1.5 h | Ki [3]: 2.4 nM | bioavailability [15]: 0% | Vdss [16]: 1.6 L/kg | clearance [17]: 30 mL/min/kg
Structure (SMILES): COC(=O)Nc1ccc(-c2cc([C@H](Cc3ccccc3)NC(=O)/C=C/c3cc(Cl)ccc3-n3cnnn3)[nH]c(=O)c2)cc1
EC1.5 [11]: 2.8 µM

Ki [3]: 10 nM
Structure (SMILES): NC[C@H]1CC[C@H](C(=O)NC(Cc2ccccc2)c2cc(-c3ccc4c(N)ncnc4c3)ccn2)CC1 (mixture of isomers)
EC1.5 [11]: 2.8 µM

clearance [18]: 0.45 mL/min/kg | Vd [19]: 5.4 L/kg | AUC [20]: 0.195 µM·h | Ki [3]: 9.1 nM | half-life [21]: 3.2 h | bioavailability [22]: 66%
Structure (SMILES): COC(=O)Nc1ccc(-c2cc([C@H](Cc3ccccc3)NC(=O)[C@H]3CC[C@H](CN)CC3)ncn2)cc1
EC1.5 [11]: 1.2 µM

Ki [3]: 17 nM
Structure (SMILES): COC(=O)Nc1ccc(-c2cccc([C@H](Cc3ccccc3)NC(=O)[C@H]3CC[C@H](CN)CC3)c2)cc1
EC1.5 [11]: 13 µM

Ki [3]: 24 nM
Structure (SMILES): NC[C@H]1CC[C@H](C(=O)NC(Cc2ccccc2)c2cc(-c3ccc(N)nc3)ccn2)CC1 (mixture of isomers)

Ki [3]: 205 nM
Structure (SMILES): NC[C@H]1CC[C@H](C(=O)NC(Cc2ccccc2)c2cc(-c3cccc(C(=O)O)c3)ccn2)CC1 (mixture of isomers)

AUC [23]: 0.03 µM·h | bioavailability [15]: 10% | clearance [17]: 21 mL/min/kg
Structure (SMILES): COC(=O)Nc1ccc(-c2c[nH]c([C@H](Cc3ccccc3)NC(=O)/C=C/c3cc(Cl)ccc3-n3cnnn3)n2)cc1
EC1.5 [11]: 8.6 µM

Ki [3]: 87 nM
Structure (SMILES): NC[C@H]1CC[C@H](C(=O)NC(Cc2ccccc2)c2cc(-c3ccc4cn[nH]c4c3)ccn2)CC1 (mixture of isomers)
EC1.5 [11]: >40 µM

Ki [3]: 7.5 nM
Structure (SMILES): NC[C@H]1CC[C@H](C(=O)NC(Cc2ccccc2)c2cc(-c3ccc4[nH]nc(O)c4c3)ccn2)CC1 (mixture of isomers)
EC1.5 [11]: 0.5 µM

half-life [24]: 6.8 h | AUC [23]: 0.23 µM·h | Ki [3]: 6.7 nM | bioavailability [15]: 28% | Vd [25]: 4 L/kg | clearance [26]: 0.122 mL/min/kg
Structure (SMILES): COC(=O)Nc1ccc(-c2cc([C@H](Cc3ccccc3)NC(=O)/C=C/c3cc(Cl)ccc3-n3cnnn3)ncn2)cc1
EC1.5 [11]: 21 µM

Ki [3]: 110 nM
Structure (SMILES): Cn1[nH]c2ccc(-c3ccnc(C(Cc4ccccc4)NC(=O)[C@H]4CC[C@H](CN)CC4)c3)cc2c1=O (mixture of isomers)

Ki [3]: 3.2 nM
Structure (SMILES): NC[C@H]1CC[C@H](C(=O)N[C@H](Cc2ccccc2)c2cc(-c3ccc4c(N)noc4c3)ccn2)CC1

Ki [3]: 8.4 nM
Structure (SMILES): COC(=O)Nc1ccc(-c2cncc([C@H](Cc3ccccc3)NC(=O)[C@H]3CC[C@H](CN)CC3)c2)cc1
EC1.5 [11]: 1.3 µM
